Measurements: ChEMBL document CHEMBL1154099, “Synthesis and evaluation of in vitro anti-microbial and anti-tubercular activity of 2-styryl benzimidazoles” (2009)
Values after ≈ are worked out from the molar mass of the structure shown.

What was measured:
Type in all cases: functional
[1] = tested on: Candida albicans; test: Antifungal activity against Candida albicans ATCC 10145 after 48 hrs by twofold tube dilution method; conditions: ATCC 10145, 48 h
Procedure, shortened: (§1)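 Fungi maintained in Sabouraud Dextrose Broth for 48 h at 25 ± 1 °C. Testing by twofold dilution in Sabouraud Dextrose Broth, pH 7.4, with DMSO stocks serially diluted from 125 to 1 µg/ml. Inoculated broth-only tubes served as controls. After 48 h at 25 ± 1 °C, the last tube showing no growth was recorded as the MIC.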

[2] = tested on: Staphylococcus aureus; test: Antibacterial activity against Staphylococcus aureus ATCC 25923 after 18 to 20 hrs by twofold tube dilution method
Procedure, shortened: (§2)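 Bacterial cultures grown 18–24 h at 37 ± 1 °C in Mueller–Hinton Broth. Testing by twofold tube dilution in Mueller–Hinton Broth, pH 7.4. Inoculated broth-only tubes served as controls. MIC taken as the lowest concentration preventing visible growth.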

[3] = tested on: Klebsiella pneumoniae; test: Antibacterial activity against Klebsiella pneumoniae ATCC 13883 after 18 to 20 hrs by twofold tube dilution method; procedure, shortened: as §2
[4] = tested on: Mycobacterium tuberculosis; test: Antitubercular activity against Mycobacterium tuberculosis H37Rv by microplate alamar blue assay
Procedure, shortened: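 M. tuberculosis H37Rv, with compounds that reached at least 90% inhibition in the primary screen. Serial dilution to lower concentrations, microplate Alamar blue assay. MIC taken as the lowest inhibitory concentration. Streptomycin used as reference.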

[5] = tested on: Escherichia coli; test: Antibacterial activity against Escherichia coli ATCC 25922 after 18 to 20 hrs by twofold tube dilution method; procedure, shortened: as §2
[6] = tested on: Aspergillus fumigatus; test: Antifungal activity against Aspergillus fumigatus after 48 hrs by twofold tube dilution method; procedure, shortened: as §1
[7] = tested on: Enterococcus faecalis; test: Antibacterial activity against Enterococcus faecalis ATCC 29212 after 18 to 20 hrs by twofold tube dilution method; procedure, shortened: as §2
[8] = tested on: Mycobacterium tuberculosis; test: Antitubercular activity against Mycobacterium tuberculosis H37Rv at 7.25 ug/ml by microplate alamar blue assay
Procedure, shortened: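 M. tuberculosis H37Rv (ATCC 27294) in BACTEC 12B medium, broth microdilution with microplate Alamar blue read-out. Primary screen at a single concentration of 7.25 µg/ml. Result expressed as percent inhibition.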

## Brc1ccc2[nH]c(/C=C/c3ccccc3)nc2c1
[1]
  MIC: 8 µg/mL (≈ 26.7 µM)
[2]
  MIC: 2 µg/mL (≈ 6.69 µM)
[3]
  MIC: 31.2 µg/mL (≈ 104 µM)
[4]
  MIC: > 75 µg/mL
[5]
  MIC: 16.1 µg/mL (≈ 53.9 µM)
[6]
  MIC: 8 µg/mL (≈ 26.7 µM)
[7]
  MIC: 16.1 µg/mL (≈ 53.9 µM)
[8]
  inhibition at 7.25 µg/mL: 83%

## Brc1ccc2[nH]c(/C=C/c3ccc4c(c3)OCO4)nc2c1
[1]
  MIC: 31.2 µg/mL (≈ 91.1 µM)
[2]
  MIC: 8 µg/mL (≈ 23.3 µM)
[3]
  MIC: 16.1 µg/mL (≈ 47 µM)
[4]
  MIC: > 75 µg/mL
[5]
  MIC: 31.2 µg/mL (≈ 91.1 µM)
[6]
  MIC: 31.2 µg/mL (≈ 91.1 µM)
[7]
  MIC: 31.2 µg/mL (≈ 91.1 µM)

## Cc1ccc(/C=C/c2nc3cc(Br)ccc3[nH]2)cc1
[1]
  MIC: 4 µg/mL (≈ 12.8 µM)
[2]
  MIC: 31.2 µg/mL (≈ 99.8 µM)
[3]
  MIC: 8 µg/mL (≈ 25.5 µM)
[4]
  MIC: > 75 µg/mL
[5]
  MIC: 16 µg/mL (≈ 51.1 µM)
[6]
  MIC: 8 µg/mL (≈ 25.5 µM)
[7]
  MIC: 31.2 µg/mL (≈ 99.8 µM)
[8]
  inhibition at 7.25 µg/mL: 63%

## O=C(O)c1cn(C2CC2)c2cc(N3CCNCC3)c(F)cc2c1=O [CIPROFLOXACIN]
[2]
  MIC: 0.78 µg/mL (≈ 2.35 µM)
[3]
  MIC: 0.19 µg/mL (≈ 0.573 µM)
[7]
  MIC: 0.7 µg/mL (≈ 2.11 µM)

## O=[N+]([O-])c1ccc2[nH]c(/C=C/c3cccc(O)c3)nc2c1
[1]
  MIC: 31.2 µg/mL (≈ 111 µM)
[2]
  MIC: 4 µg/mL (≈ 14.2 µM)
[3]
  MIC: 31.2 µg/mL (≈ 111 µM)
[4]
  MIC: > 75 µg/mL
[5]
  MIC: 31.2 µg/mL (≈ 111 µM)
[6]
  MIC: 62.5 µg/mL (≈ 222 µM)
[7]
  MIC: 31.2 µg/mL (≈ 111 µM)

## Cc1ccc(/C=C/c2nc3cc([N+](=O)[O-])ccc3[nH]2)cc1
[1]
  MIC: 31.2 µg/mL (≈ 112 µM)
[2]
  MIC: 4 µg/mL (≈ 14.3 µM)
[3]
  MIC: 16.1 µg/mL (≈ 57.7 µM)
[4]
  MIC: > 75 µg/mL
[5]
  MIC: 62.5 µg/mL (≈ 224 µM)
[6]
  MIC: 31.2 µg/mL (≈ 112 µM)
[7]
  MIC: 16.1 µg/mL (≈ 57.7 µM)

## O=[N+]([O-])c1ccc2[nH]c(/C=C/c3ccc4c(c3)OCO4)nc2c1
[1]
  MIC: 16.1 µg/mL (≈ 52.1 µM)
[2]
  MIC: 31.2 µg/mL (≈ 101 µM)
[3]
  MIC: 62.5 µg/mL (≈ 202 µM)
[4]
  MIC: > 75 µg/mL
[5]
  MIC: 31.2 µg/mL (≈ 101 µM)
[6]
  MIC: 16.1 µg/mL (≈ 52.1 µM)
[7]
  MIC: 31.2 µg/mL (≈ 101 µM)

## OC(Cn1cncn1)(Cn1cncn1)c1ccc(F)cc1F [FLUCONAZOLE]
[1]
  MIC: 2 µg/mL (≈ 6.53 µM)
[6]
  MIC: 2 µg/mL (≈ 6.53 µM)

## CN[C@@H]1[C@H](O[C@H]2[C@H](O[C@H]3[C@H](O)[C@@H](O)[C@H](N=C(N)N)[C@@H](O)[C@@H]3N=C(N)N)O[C@@H](C)[C@]2(O)C=O)O[C@@H](CO)[C@H](O)[C@H]1O [STREPTOMYCIN]
[8]
  inhibition at 7.25 µg/mL: 100%

## Oc1cccc(/C=C/c2nc3cc(Br)ccc3[nH]2)c1
[1]
  MIC: 4 µg/mL (≈ 12.7 µM)
[2]
  MIC: 1 µg/mL (≈ 3.17 µM)
[3]
  MIC: 4 µg/mL (≈ 12.7 µM)
[4]
  MIC: > 75 µg/mL
[5]
  MIC: 4 µg/mL (≈ 12.7 µM)
[6]
  MIC: 8 µg/mL (≈ 25.4 µM)
[7]
  MIC: 1 µg/mL (≈ 3.17 µM)

## Clc1ccc(/C=C/c2nc3cc(Br)ccc3[nH]2)c(Cl)c1
[1]
  MIC: 31.2 µg/mL (≈ 84.9 µM)
[2]
  MIC: 16.1 µg/mL (≈ 43.8 µM)
[3]
  MIC: 2 µg/mL (≈ 5.43 µM)
[4]
  MIC: > 75 µg/mL
[5]
  MIC: 31.2 µg/mL (≈ 84.9 µM)
[6]
  MIC: 16.1 µg/mL (≈ 43.8 µM)
[7]
  MIC: 8 µg/mL (≈ 21.7 µM)
[8]
  inhibition at 7.25 µg/mL: 76%

## O=[N+]([O-])c1ccc2[nH]c(/C=C/c3ccccc3)nc2c1
[1]
  MIC: 16.1 µg/mL (≈ 60.8 µM)
[2]
  MIC: 8 µg/mL (≈ 30.2 µM)
[3]
  MIC: 4 µg/mL (≈ 15.1 µM)
[4]
  MIC: > 75 µg/mL
[5]
  MIC: 31.2 µg/mL (≈ 118 µM)
[6]
  MIC: 16.1 µg/mL (≈ 60.8 µM)
[7]
  MIC: 31.2 µg/mL (≈ 118 µM)

## COc1ccc(/C=C/c2nc3cc([N+](=O)[O-])ccc3[nH]2)cc1OC
[1]
  MIC: 16.1 µg/mL (≈ 49.6 µM)
[2]
  MIC: 31.2 µg/mL (≈ 96.1 µM)
[3]
  MIC: 16.1 µg/mL (≈ 49.6 µM)
[4]
  MIC: > 75 µg/mL
[5]
  MIC: 31.2 µg/mL (≈ 96.1 µM)
[6]
  MIC: 31.2 µg/mL (≈ 96.1 µM)
[7]
  MIC: 31.2 µg/mL (≈ 96.1 µM)

## COc1ccc(/C=C/c2nc3cc(Br)ccc3[nH]2)cc1OC
[1]
  MIC: 1 µg/mL (≈ 2.78 µM)
[2]
  MIC: 2 µg/mL (≈ 5.57 µM)
[3]
  MIC: 8 µg/mL (≈ 22.3 µM)
[4]
  MIC: > 75 µg/mL
[5]
  MIC: 31.2 µg/mL (≈ 87 µM)
[6]
  MIC: 2 µg/mL (≈ 5.57 µM)
[7]
  MIC: 2 µg/mL (≈ 5.57 µM)
[8]
  inhibition at 7.25 µg/mL: 54%

## O=[N+]([O-])c1ccc2[nH]c(/C=C/c3ccc(Cl)cc3Cl)nc2c1
[1]
  MIC: 16.1 µg/mL (≈ 48.2 µM)
[2]
  MIC: 31.2 µg/mL (≈ 93.5 µM)
[3]
  MIC: 62.5 µg/mL (≈ 187 µM)
[4]
  MIC: > 75 µg/mL
[5]
  MIC: 62.5 µg/mL (≈ 187 µM)
[6]
  MIC: 31.2 µg/mL (≈ 93.5 µM)
[7]
  MIC: 31.2 µg/mL (≈ 93.5 µM)
[8]
  inhibition at 7.25 µg/mL: 45%
